Only some compounds are listed: those with a hit (about 2.7% of all), similar ones and a draw of the others.
FLuc inhib CS: Photinus pyralis luciferase inhibition counter-screen; P08659; ATPLite firefly luciferase biochemical luminescence, 10 min; inhibition, % at 10 µM; 200,000 tested, 1.5% active;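 active = inhibition above about 50% when tested at 10 µM, limit read from the data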
ABCG2 block: inhibitors of human ABCG2 transporter, ABCB1 counter-screen; Q9UNQ0; IgMXP3 cells, JC-1 efflux, flow cytometry; inhibition, % at 6.6 µM; 190,000 tested, 0.1% active; AID 1325;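 active = inhibition above 80%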
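Test system: IgMXP3 (ABCG2) plus far-red-tagged CCRF-Adr (ABCB1) cells. Reagent: JC-1 dye as substrate. Timing: 10 min exposure at 25 °C with rotation, no wash. Measured by: flow cytometric JC-1 green MFI at 530 nm. Read-out: percent efflux inhibition, scaled nicardipine 100% to DMSO 0%. Control set: nicardipine and DMSO wells.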
DTT redox prof: compounds producing H2O2 with reducing agent – biochemical, NIH compound library profiling, artefact control for MLSCN library redox annotation, primary screen. DTT-dependent redox cycling H2O2, phenol red/HRP absorbance; 100% = 100 µM peroxide control, 0% = buffer. activation, % at 10 µM. 200,000 tested, 0.03% active. AID 878;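 active = activation of at least 50% relative to the plate's high and low controls in the primary single-dose screen; inactive = activation below 50%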;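 note: compound incubated with DTT at 0.8 mM final as the reducing agent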
ABCB1 block: human ABCB1 inhibition, ABCG2 as counter-screen | P08183 | 190,000 tested, 0.067% active | inhibition, % at 6.6 µM | CCRF-Adr cells, JC-1 efflux, flow cytometry; in the data active = inhibition above about 40%;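 note: higher value means more JC-1 retained so stronger ABCB1 efflux block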
Target sequence (P08183 whole entry, looked up): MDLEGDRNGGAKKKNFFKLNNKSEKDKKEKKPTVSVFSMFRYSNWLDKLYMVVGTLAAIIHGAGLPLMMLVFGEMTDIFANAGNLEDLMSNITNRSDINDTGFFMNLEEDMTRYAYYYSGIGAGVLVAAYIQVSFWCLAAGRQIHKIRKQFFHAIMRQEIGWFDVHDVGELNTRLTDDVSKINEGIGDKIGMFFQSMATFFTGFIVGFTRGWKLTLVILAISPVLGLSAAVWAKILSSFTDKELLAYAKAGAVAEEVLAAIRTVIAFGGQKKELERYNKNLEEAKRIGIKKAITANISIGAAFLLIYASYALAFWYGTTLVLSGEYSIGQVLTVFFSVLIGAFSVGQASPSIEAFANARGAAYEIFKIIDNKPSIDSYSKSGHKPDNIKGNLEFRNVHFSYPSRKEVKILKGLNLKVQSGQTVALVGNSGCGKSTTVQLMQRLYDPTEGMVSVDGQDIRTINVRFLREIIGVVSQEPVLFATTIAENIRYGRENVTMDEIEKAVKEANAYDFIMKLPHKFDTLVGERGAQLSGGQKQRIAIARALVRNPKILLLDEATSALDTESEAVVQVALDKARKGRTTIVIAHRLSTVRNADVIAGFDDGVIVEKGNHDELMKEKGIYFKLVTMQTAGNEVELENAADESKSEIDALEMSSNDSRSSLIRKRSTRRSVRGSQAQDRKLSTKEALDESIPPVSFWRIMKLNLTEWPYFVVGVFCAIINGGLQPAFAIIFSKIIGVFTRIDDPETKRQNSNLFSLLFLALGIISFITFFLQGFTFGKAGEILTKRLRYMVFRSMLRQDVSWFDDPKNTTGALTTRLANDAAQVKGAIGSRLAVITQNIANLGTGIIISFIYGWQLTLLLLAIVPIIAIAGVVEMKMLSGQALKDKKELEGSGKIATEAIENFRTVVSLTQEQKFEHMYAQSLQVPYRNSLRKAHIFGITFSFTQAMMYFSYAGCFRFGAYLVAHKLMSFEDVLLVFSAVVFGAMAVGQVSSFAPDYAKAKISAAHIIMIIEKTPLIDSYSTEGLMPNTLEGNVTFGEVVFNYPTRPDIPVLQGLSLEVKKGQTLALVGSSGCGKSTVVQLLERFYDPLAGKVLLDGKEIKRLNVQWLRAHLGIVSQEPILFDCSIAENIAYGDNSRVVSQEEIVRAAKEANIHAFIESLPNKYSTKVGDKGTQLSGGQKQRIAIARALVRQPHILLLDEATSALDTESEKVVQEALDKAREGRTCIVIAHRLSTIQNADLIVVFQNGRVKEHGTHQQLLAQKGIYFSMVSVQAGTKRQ
Measles CPE: protection of cells from measles virus; Measles virus-infected cells, CPE protection, absorbance; protection (pct of control), % at 4 µM; 140,000 tested, 1.5% active; in the data active = protection mostly above about 24%, no sharp cut-off; inactive = mostly below about 26%
FLuc stim CS: firefly luciferase counter-screen for stimulation assays. ATPlite luciferase biochemical, luminescence, 10 min; 0 = ATP-free wells, 1 = DMSO control. activation factor at 10 µM. AID 1027. 200,000 tested, under 10 active. P08659;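 active = luciferase activation factor, scaled between plate controls, of at least 2 with compound at 10 µM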
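System: luciferase plus luciferin reagent, cell-free; medium: PBS as buffer for the ATP substrate; dosing: test compounds dosed from 2 mM stocks in 100% DMSO; timing: 10 min post-reagent at room temperature; measured by: luminescence measurement of luciferase light output; evaluation: luciferase activation, seen as luminescence increase over controls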
Of the large screens only hits and unclear results are named; the others gave an inactive call.

Cc1cccc(C)c1NC(=O)CCN1C(=O)C2C3CCC(C3)C2C1=O (configuration not stated)	Measles CPE 21
CNC(=S)Nc1ccc(-c2nc3ccc(C)cc3s2)cc1	none (no result: Measles CPE)
CC(=O)OCCNc1nc(-c2ccccc2)nc2ccccc12	none (no result: Measles CPE)
[O-]/C(=C(\C(=S)NCc1ccccc1)[n+]1ccccc1)c1ccc(Cl)s1	none (no result: Measles CPE)
COC(=O)CCC(=O)c1oc2ccc(OC)cc2c1N	FLuc inhib CS 56.0
CN(C)CCOc1ccccc1Cc1ccccc1	Measles CPE 44.0
COCCNC(=O)c1cc(-c2ccc3c(c2)OCO3)on1	FLuc inhib CS 56
CCC1(C)CC2(CCCN(CCC(=O)c3ccccc3)C2)CCO1 (configuration not stated)	none (no result: Measles CPE)
Brc1ccc(/C=N/Nc2ccc3ccccc3n2)cc1	none
O=C(O)c1cc(N/N=C/c2ccc3c(c2)OCCO3)ccc1Cl	FLuc inhib CS 56
COc1cc(SC)ccc1C(=O)Nc1ccc(Cl)cn1	FLuc inhib CS 94 (no result: Measles CPE)
N/C(=N\OC(=O)C1CCCCC1)c1ccccn1	FLuc inhib CS 72.4
Cc1ccc(C(=O)NCCc2csc(C)n2)cc1	FLuc inhib CS 57.6
Cc1ccc(/C=C(\C#N)C(=O)Nc2ccccn2)o1	FLuc inhib CS 67.5 (no result: Measles CPE)
Cc1cccc(-c2noc(CCCC(=O)Nc3ccc(C(N)=O)cc3)n2)c1	none
COc1ccc(C2CC(c3ccc(OC)cc3)n3nc(NC(=O)c4ccco4)nc3N2)cc1 (configuration not stated)	none
O=C(O)CC1S/C(=N\N=C2CCCCCCC2)N(c2ccccc2)C1=O (configuration not stated)	none (no result: Measles CPE)
CC(C)c1ccc(N(CC(=O)NCC2CCCO2)C(=O)Cn2nnc(-c3cccs3)n2)cc1 (configuration not stated)	none (no result: Measles CPE)
COC(=O)C(C)Sc1nc2c(cnn2-c2ccc(C)cc2)c(=O)[nH]1 (configuration not stated)	Measles CPE 59
CC(C)c1ccccc1NC(=S)NCCCn1ccnc1	none (no result: Measles CPE)
Cc1ccc(-c2nc(N)sc2CC(=O)OCC(=O)N2C(C)CCCC2C)cc1 (configuration not stated)	none
COCCn1c(C)cc(C2=NNC(=Nc3ccccc3F)SC2)c1C	FLuc inhib CS 81.5
COC(=O)C1CCN(C(=O)c2sc3nc(-c4ccc(F)cc4)cn3c2C)CC1	Measles CPE 39
Cc1[nH]c(=O)[nH]c(=O)c1NC(=O)c1cccs1	Measles CPE 25
CCOC(=O)C(C(=O)OCC)C(Nc1cccc(Br)c1)c1ccccc1 (configuration not stated)	Measles CPE 31
CC(=O)Nc1scc(-c2ccccc2)[n+]1-c1ccc(C)cc1	none (no result: Measles CPE)
CC(=O)c1nc(N2C(=O)CC(Cc3cccc(C)c3)C2=O)sc1C (configuration not stated)	Measles CPE 43
CN1C(=O)C(O)(CC(=O)c2cccnc2)c2ccccc21 (configuration not stated)	none
COc1ccc(C(=O)Nc2ccccc2C(=O)NC(Cc2ccc(O)cc2)C(=O)NNC(=O)c2ccncc2)cc1 (configuration not stated)	none (no result: Measles CPE)
COc1ccc(Nc2nnc(SCC(=O)N3CC(=O)Nc4ccccc43)s2)cc1	FLuc inhib CS 55 (no result: Measles CPE)
O=C(Nc1nc(-c2ccc(Cl)s2)cs1)c1ccncc1	Measles CPE 58
CSc1nsc2nc(=O)c(/C=C3\C(C)=Nc4ccccc43)c(N)n12	none (no result: Measles CPE)
O=C(NC1CCCCC1)NC1CC2CCC(C1)N2C(=O)NC1CCCCC1 (configuration not stated)	Measles CPE 25
O=C(/C=C/c1ccccc1)c1ccc2c(c1)OCCCCO2	FLuc inhib CS 88
Cc1cc(C)n(C(=O)CN2C(=O)c3ccccc3C2=O)n1	none
COc1ccc(/C=C(\NC(=O)c2ccccc2)C(=O)NCCC(=O)O)cc1	none (no result: Measles CPE)
O=C(CSCc1c[nH]c(=O)[nH]c1=O)OCC(=O)c1ccc(Br)cc1	none (no result: Measles CPE)
CCN(c1ccccc1)S(=O)(=O)c1cc([N+](=O)[O-])ccc1N	none (no result: Measles CPE)
CCc1c(C(=O)NCc2ccccc2Cl)[nH]c(C)c1C(C)=O	Measles CPE 34
Cc1cc(N2CCN(C(c3ccccc3)c3ccccc3)CC2)n2ncnc2n1	none
O=C(N/N=C/c1ccc2c(c1)OCO2)c1ccccn1	FLuc inhib CS 87.8, Measles CPE 92.4
Cc1ccc2nc(-c3ccc(SCC(=O)Nc4ccc5c(c4)OCCO5)nc3)[nH]c2c1	FLuc inhib CS 62
CCOC(=O)C1CCN(C(=O)c2sc3nc(-c4ccccc4)cn3c2C)CC1	none
COc1ccc(C)cc1S(=O)(=O)N(C)CC(=O)N1CCN(c2ccccc2)CC1	none (no result: Measles CPE)
CCOC1=NN(c2ccccc2)C(=O)/C1=C\N(C)C	none (no result: Measles CPE)
CCc1ccc2nc(N)sc2c1	FLuc inhib CS 56 (no result: Measles CPE)
CCN1/C(=C/c2ccc3cc(C)cc(C)c3[n+]2CC)Sc2cc(C)ccc21	none (no result: Measles CPE)
COc1ccc(-c2noc(-c3ccc4c(c3)OCO4)n2)cc1	none
Cc1ccc(C(=O)Nc2ncc3c(Cl)cccc3n2)cc1	FLuc inhib CS 94
CN(/N=C/c1cccnc1)c1cnc2ccccc2n1	FLuc inhib CS 50.9 (no result: Measles CPE)
OCCNCCCCOc1ccc(F)cc1	Measles CPE 48
Cc1ccc(-c2csc(NC(=O)COC(=O)c3cccc(S(=O)(=O)N4CCOCC4)c3)n2)cc1	Measles CPE 28
CCCCOc1ccc(Cl)cc1CSc1n[nH]c(C)n1	none
Cn1cnnc1SCc1ccc(C(=O)N/N=C/c2cccs2)cc1	FLuc inhib CS 65 (no result: Measles CPE)
Cc1cc(C(=O)CSc2n[nH]c(-c3ccccc3F)n2)c(C)n1Cc1cccs1	none
Cc1ccc(-c2csc(NC(=O)c3cccc(S(=O)(=O)N4CCN(C)CC4)c3)n2)cc1	none
COc1ccc(-c2ccc(SC)nn2)cc1	FLuc inhib CS 93.7 (no result: Measles CPE)
C=CCn1c(SCC#N)nc2c(c1=O)C(C)(C)Cc1ccccc1-2	none (no result: Measles CPE)
CCOC(=O)c1cccc(NC(=O)CSc2nc(N)cc(N)n2)c1	Measles CPE 31
CCOC(=O)c1ccc(NC(=S)N(CCN2CCCCCC2)Cc2ccco2)cc1	none (no result: Measles CPE)
COc1cc([N+](=O)[O-])ccc1NC(=O)/C=C\C(=O)O	none (no result: Measles CPE)
Fc1cccc2sc(Nc3nc4cc5c(cc4s3)OCCO5)nc12	FLuc inhib CS 79.3
O=C(Nc1nc(-c2cccs2)cs1)c1ccco1	FLuc inhib CS 53 (no result: Measles CPE)
Cc1cc(C)n2nc(C(=O)NCc3ccccc3)cc2n1	Measles CPE 42.5
O=C(/C=C/c1ccccc1[N+](=O)[O-])N1CCN(c2ccccc2F)CC1	none (no result: Measles CPE)
Cc1cc(/C=N\NC(=O)COc2cccc3cccnc23)c(C)n1-c1ccc(Br)cc1	none
O=C(Nc1nc(-c2cccs2)cs1)c1ccc(Cl)cc1	Measles CPE 49
COc1cc(/C=N/NC(=O)Cc2csc(N3CCOCC3)n2)cc(OC)c1O	FLuc inhib CS 60 (no result: Measles CPE)
O=C(c1ccc(-c2cc(Cl)ccc2Cl)o1)N1CCOCC1	none (no result: Measles CPE)
Cc1cccc(-n2ncc3c(Nc4ccc(F)cc4)ncnc32)c1	none (no result: ABCG2 block, DTT redox prof, ABCB1 block, Measles CPE)
COC(=O)CC1COc2ccccc2N1C(=O)c1cccc(Cl)c1 (configuration not stated)	Measles CPE 26.2

Screening data deposited in PubChem BioAssay by several laboratories.
